From ChEMBL document CHEMBL2331463, “Probing functional diversity in pactamycin toward antibiotic, antitumor, and antiprotozoal activity” (Bioorg Med Chem, 2013)
In brackets after ≈: the same amount, converted by molar mass.

What was measured:
Staphylococcus aureus = experiment: Antibacterial activity against Staphylococcus aureus ATCC 25923 after 20 hrs by broth microdilution method; format: functional; details: ATCC 25923, 20 h
Method in brief: (§1)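 MIC determined by standard broth microdilution following CLSI recommendations (document M07-A8).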

HCT-116 = experiment: Cytotoxicity against human HCT116 cells; format: functional, cell-based
PC-3 = experiment: Cytotoxicity against human PC3 cells; format: functional, cell-based; details: for IC50: Homo sapiens, PC-3
Enterococcus faecalis = experiment: Antibacterial activity against Enterococcus faecalis ATCC 29212 after 20 hrs by broth microdilution method; format: functional; details: ATCC 29212, 20 h; method in brief: as §1
Acinetobacter baumannii = experiment: Antibacterial activity against Acinetobacter baumannii clinical isolate after 20 hrs by broth microdilution method; format: functional; method in brief: as §1
Escherichia coli = experiment: Antibacterial activity against Escherichia coli ATCC 25922 after 20 hrs by broth microdilution method; format: functional; details: ATCC 25922, 20 h; method in brief: as §1
Plasmodium falciparum [1] = experiment: Antimalarial activity against Plasmodium falciparum D6 after 72 hrs by SYBR Green-based fluorescence assay; format: functional, organism-based; details: D6, 72 h
Method in brief: (§2)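 Drug stocks were made at 10 mM in sterile distilled water and serially diluted in culture medium. These were added in quadruplicate to asynchronous P. falciparum cultures at 0.2% parasitemia and 2% hematocrit, then incubated 72 h at 37 °C. Lysis buffer containing SYBR Green I was added, followed by 1 h at room temperature in the dark. Fluorescence was read at ex 497/em 520 nm, and IC50 was obtained by nonlinear regression of logistic dose-response curves.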

Plasmodium falciparum [2] = experiment: Antimalarial activity against Plasmodium falciparum 7G8 after 72 hrs by SYBR Green-based fluorescence assay; format: functional, organism-based; details: 7G8, 72 h; method in brief: as §2
Klebsiella pneumoniae = experiment: Antibacterial activity against Klebsiella pneumoniae ATCC 700603 after 20 hrs by broth microdilution method; format: functional; details: ATCC 700603, 20 h; method in brief: as §1
[3] = Cytotoxicity against human MDA231 cells; format: functional, cell-based; details: MDA-MB-231
WI-38 = experiment: Cytotoxicity against human WI38 cells; format: functional, cell-based; details: for IC50: Homo sapiens, WI-38
Pseudomonas aeruginosa = experiment: Antibacterial activity against Pseudomonas aeruginosa ATCC 27853 after 20 hrs by broth microdilution method; format: functional; details: ATCC 27853, 20 h; method in brief: as §1
Plasmodium falciparum [4] = experiment: Antimalarial activity against Plasmodium falciparum Dd2 after 72 hrs by SYBR Green-based fluorescence assay; format: functional, organism-based; details: Dd2, 72 h; method in brief: as §2

| SMILES | MIC (Staphylococcus aureus) [µg/mL] | IC50 (HCT-116) [nM] | IC50 (PC-3) [nM] | MIC (Enterococcus faecalis) [µg/mL] | MIC (Acinetobacter baumannii) [µg/mL] | MIC (Escherichia coli) [µg/mL] | IC50 (Plasmodium falciparum [1]) [nM] | IC50 (Plasmodium falciparum [2]) [nM] | MIC (Klebsiella pneumoniae) [µg/mL] | IC50 [3] [nM] | IC50 (WI-38) [nM] | MIC (Pseudomonas aeruginosa) [µg/mL] | IC50 (Plasmodium falciparum [4]) [nM] | inhibition (INH) (PC-3) [%] | inhibition (INH) (WI-38) [%] |
| --- | --- | --- | --- | --- | --- | --- | --- | --- | --- | --- | --- | --- | --- | --- | --- |
| CC(=O)c1cccc(N[C@H]2[C@H](N)[C@@](NC(=O)N(C)C)([C@H](C)O)[C@@](C)(O)[C@@]2(O)CO)c1 | 2 (≈ 4.71 µM) | 70 | 310 | 64 (≈ 151 µM) | 128 (≈ 302 µM) | 4 (≈ 9.42 µM) | < 2.5 | 2.5 | 8 (≈ 18.8 µM) | 260 | > 1000 | 128 (≈ 302 µM) | < 2.5 | – | – |
| CC(=O)c1cccc(N[C@H]2[C@H](N)[C@]3(NC(=O)O[C@H]3C)[C@@](C)(O)[C@@]2(O)CO)c1 | > 128 | > 1000 | > 1000 | > 128 | > 128 | > 128 | > 2500 | > 2500 | > 128 | > 1000 | > 1000 | > 128 | > 2500 | – | – |
| CCN(CC)C(=O)N[C@@]1([C@H](C)O)[C@@H](N)[C@H](Nc2cccc(C(C)=O)c2)[C@](O)(CO)[C@]1(C)O | 4 (≈ 8.84 µM) | 230 | 400 | 128 (≈ 283 µM) | > 128 | > 128 | 29 | 42 | > 128 | 440 | > 1000 | > 128 | 40 | – | – |
| CC(=O)c1cccc(N[C@H]2[C@H](N)[C@@](NC(=O)N3CCCC3)([C@H](C)O)[C@@](C)(O)[C@@]2(O)CO)c1 | 8 (≈ 17.8 µM) | 90 | 150 | 128 (≈ 284 µM) | > 128 | 64 (≈ 142 µM) | 9 | 10 | 128 (≈ 284 µM) | 120 | > 1000 | > 128 | 9 | – | – |
| CC(=O)c1cccc(N[C@H]2[C@H](N)[C@@](NC(=O)N3CCCCC3)([C@H](C)O)[C@@](C)(O)[C@@]2(O)CO)c1 | > 128 | > 1000 | > 1000 | > 128 | > 128 | > 128 | > 2500 | 1600 | > 128 | > 1000 | > 1000 | > 128 | 2000 | – | – |
| CC(=O)c1cccc(N[C@H]2[C@H](N)[C@@](NC(=O)N3CCOCC3)([C@H](C)O)[C@@](C)(O)[C@@]2(O)CO)c1 | > 128 | > 1000 | > 1000 | > 128 | > 128 | > 128 | > 2500 | > 2500 | > 128 | > 1000 | > 1000 | > 128 | > 2500 | – | – |
| C[C@H](O)[C@]1(NC(=O)N(C)C)[C@@H](N)[C@H](Nc2ccccc2)[C@](O)(CO)[C@]1(C)O | 64 (≈ 167 µM) | 810 | > 1000 | > 128 | > 128 | 32 (≈ 83.7 µM) | 14.6 | 18.5 | 64 (≈ 167 µM) | > 1000 | > 1000 | > 128 | 13.9 | – | – |
| C[C@H](O)[C@]1(NC(=O)N(C)C)[C@@H](N)[C@H](Nc2cccc(F)c2)[C@](O)(CO)[C@]1(C)O | 4 (≈ 9.99 µM) | 190 | > 1000 | 128 (≈ 320 µM) | 64 (≈ 160 µM) | 8 (≈ 20 µM) | 6.5 | < 2.5 | 32 (≈ 79.9 µM) | > 1000 | > 1000 | > 128 | 7.4 | 35 | 34 |
| COc1cccc(N[C@H]2[C@H](N)[C@@](NC(=O)N(C)C)([C@H](C)O)[C@@](C)(O)[C@@]2(O)CO)c1 | 16 (≈ 38.8 µM) | 390 | > 1000 | > 128 | 128 (≈ 310 µM) | 64 (≈ 155 µM) | 13.7 | 19.8 | > 128 | > 1000 | > 1000 | > 128 | 11.5 | – | – |
| C[C@H](O)[C@]1(NC(=O)N(C)C)[C@@H](N)[C@H](Nc2cccc(C(F)(F)F)c2)[C@](O)(CO)[C@]1(C)O | 2 (≈ 4.44 µM) | 100 | 750 | 64 (≈ 142 µM) | 64 (≈ 142 µM) | 16 (≈ 35.5 µM) | 6.7 | < 2.5 | 128 (≈ 284 µM) | 380 | > 1000 | > 128 | 3.5 | – | 42 |
| CC(=O)c1cccc(N[C@H]2[C@H](N)[C@]3(NC(=O)O[C@H]3C)[C@@](C)(O)[C@@]2(O)COC(=O)c2c(C)cccc2O)c1 [PACTAMYCATE] | > 128 | > 1000 | > 1000 | > 128 | > 128 | > 128 | > 2500 | > 2500 | > 128 | > 1000 | > 1000 | > 128 | > 2500 | – | – |
| CC(=O)c1cccc(N[C@H]2[C@H](N)[C@@](NC(=O)N(C)C)([C@H](C)O)[C@@](C)(O)[C@@]2(O)COC(=O)c2c(C)cccc2O)c1 [PACTAMYCIN] | 0.12 (≈ 0.215 µM) | 70 | 240 | 128 (≈ 229 µM) | 16 (≈ 28.6 µM) | 16 (≈ 28.6 µM) | < 2.5 | 2.5 | 32 (≈ 57.3 µM) | 500 | > 1000 | 128 (≈ 229 µM) | < 2.5 | – | – |
